UBC9 SUMO inh: inhibitors of in vitro SUMOylation cascade, primary screen, biochemical, HTRF, uHTS. SUMO-conjugating enzyme UBC9 (Homo sapiens), P63279. HTRF SUMOylation assay, SAE1/SAE2 + UBC9. inhibition, % at 35 µM. hit rate 0.36% among 290,000. AID 2006, 2009; in the data active = inhibition above about 50%, passing the limit was not always enough
Target sequence (P63279 whole entry, looked up): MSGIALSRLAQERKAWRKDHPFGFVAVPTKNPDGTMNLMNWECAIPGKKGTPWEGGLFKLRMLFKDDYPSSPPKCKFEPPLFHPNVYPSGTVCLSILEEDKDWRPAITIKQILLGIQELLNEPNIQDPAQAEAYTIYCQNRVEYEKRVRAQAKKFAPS
DNA FID counter-1: compounds displacing fluorescent DNA intercalator, primary screen, artefact control for HCV NS3 helicase inhibitor project, biochemical, FID fluorescence. hit rate 0.17% among 290,000. DNA fluorescent intercalator displacement. AID 1845, 2009. inhibition, % at 7.9 µM;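 also: 0% = vehicle and 100% = reference compound; higher means more ethidium bromide displaced from hairpin DNA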
IMP-1 inhibitor: IMP-1 metallo-beta-lactamase inhibitors, primary screen, biochemical, epi-absorbance readout, Pseudomonas aeruginosa enzyme | purified IMP-1, nitrocefin hydrolysis, epi-absorbance fluorescence | hit rate 0.45% among 290,000 | metallo-beta-lactamase IMP-1 (Pseudomonas aeruginosa) | inhibition, % at 5.6 µM;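 active = inhibition above the mean plus 3 SD of all compounds in the same screening run, cut at about 4.5% in these data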;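 also: 0% = IMP-1 with DMSO and 100% = DMSO wells lacking enzyme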
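system = purified recombinant IMP-1 beta-lactamase | amount = 0.2 nM IMP-1, as dispensed | medium = HEPES buffer pH 7.1 with ZnSO4 and Brij 35 | times = 25 °C, 15 min preincubation, 25 min reaction | detection = plate fluorescence quenching by hydrolysis product, ex 480/em 530 nm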
VIM-2 inhibitor: VIM-2 metallo-beta-lactamase inhibitors, primary screen, biochemical, epi-absorbance readout, Pseudomonas aeruginosa enzyme. purified VIM-2, nitrocefin hydrolysis, epi-absorbance fluorescence. inhibition, % at 5.6 µM. hit rate 0.89% among 290,000;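 active = inhibition above the mean of all tested compounds plus 3 SD, cutoff set per screening run, cut at about 7.5% in these data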;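 also: red hydrolysis product quenches plate fluorescence so inhibitors raise well fluorescence; 0% = enzyme with DMSO and 100% = DMSO without enzyme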
HCV NS3 hel inh: inhibitors of HCV NS3 helicase, primary screen, biochemical, Cy5 molecular beacon fluorescence. Hepatitis C virus NS3 helicase. NS3 helicase DNA unwinding. inhibition, % at 10.9 µM. hit rate 0.56% among 290,000;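 active = inhibition above the mean of all tested compounds plus 3 SD, set per campaign, cut at about 35% in these data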;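 also: 0% = DMSO wells and 100% = thioflavine S control wells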
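Control set: DMSO versus 110 µM thioflavine S; Material: NS3 helicase fragment of HCV; Measured by: Cy5 fluorescence at 0 and 60 min, beacon hairpin quenching; Read-out basis: percent inhibition from t60/t0 fluorescence ratio; Times: reaction time 60 min, 25 °C; Repeats: single replicate; Compound dosing: single dose, 10.9 µM nominal final, DMSO 0.8% final.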
NS3 hel confirm: HCV NS3 helicase inhibitors, retest, confirmation, biochemical, Cy5 molecular beacon fluorescence, triplicate; shares compounds with HCV NS3 hel inh; NS3 helicase DNA unwinding; inhibition, % at 10.9 µM; hit rate 31% among 1,600;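 active = inhibition above the mean of all tested compounds plus 3 SD, cutoff set per campaign, cut at about 36% in these data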
DNA FID counter-2: compounds displacing fluorescent DNA intercalator, artefact control for HCV NS3 helicase inhibitor project, biochemical, FID fluorescence, triplicate; inhibition, % at 7.9 µM; DNA fluorescent intercalator displacement; hit rate 4% among 1,600; shares compounds with HCV NS3 hel inh;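 also: 0% = vehicle and 100% = reference compound; higher means more displacement of ethidium bromide from the DNA hairpin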
DNA FID DR: compounds displacing fluorescent intercalator from DNA, dose response, counter-screen for HCV NS3 helicase inhibitor project, biochemical, fluorescence; shares compounds with HCV NS3 hel inh; fluorescent intercalator displacement from DNA; IC50, µM; 120 tested, under 10 active; call rule not given here
Numbers without * were called inactive; · = not tested or not shown. An excerpt weighted towards active compounds, which were near 2.1% of everything screened. Rule as the data show it, unless noted: active = inhibition above about 37%; inactive = the rest.

SMILES	UBC9 SUMO inh	DNA FID counter-1	IMP-1 inhibitor	VIM-2 inhibitor	HCV NS3 hel inh	NS3 hel confirm	DNA FID counter-2	others
CC1=NN(C(N)=S)C(=O)C1N=Nc1ccc(Br)cc1 (stereo not given)	-18	-12	-1	-3	41*	-10	11
CSc1ccccc1C(=O)C1CCCN(C(=O)CCN2CCCO2)C1 (stereo not given)	20	-6	-1	-1	10	·	·
O=C(COC(=O)c1c2c(nc3ccccc13)/C(=C/c1ccco1)CC2)NC1CCCC1	71*	-13	0	-2	36*	96*	15	DNA FID DR=>79
COc1ccc(-n2cccc2/C=C2\C(=N)N3N=C(c4ccco4)SC3=NC2=O)cc1	88*	-22	-1	-1	42*	71*	-14	DNA FID DR=>79
O=C(Cc1ccc(Cl)cc1)NNC(=O)C1CC=CCC1C(=O)O (stereo not given)	15	-2	0	1	19	·	·
C=CCn1c(=NC(=O)c2ccccc2[N+](=O)[O-])sc2cc(S(C)(=O)=O)ccc21	8	-1	-2	1	-5	·	·
Cn1c(CNC(=O)c2ccco2)nnc1SCC(=O)N1CCN(c2ccccc2F)CC1	-11	-23	1	1	16	·	·
CC(=O)c1ccccc1NC(=O)CN1C(=O)CS/C1=C\c1nc(-c2ccc(C)cc2)cs1	5	-3	-2	-2	37*	-3	-16
CCc1ccccc1OCC(=O)NC1CCCC1	11	-17	-3	-1	49*	-1	-7
CCCCCn1c(C)c2c(OCC)cccc(=O)c2c1C	10	-29	-3	1	54*	-5	-27
COc1ccc(C2/C(=C(\O)c3ccc4c(c3)OCCO4)C(=O)C(=O)N2c2nc(C)c(C(C)=O)s2)cc1 (stereo not given)	11	-30	-2	0	38*	64*	-11	DNA FID DR=>79
Cc1ccc(-c2nc(NCc3ccc(F)cc3)n(S(C)(=O)=O)n2)cc1	1	-10	0	1	-9	·	·
CS(=O)(=O)N1CCN(c2ccc(NC(=O)c3cc4ccccc4o3)cc2)CC1	12	-10	-2	0	5	·	·
O=C(O)CCN1C(=O)/C(=C2\C(=O)N(Cc3ccccc3Cl)c3ccccc32)SC1=S	41	-19	-1	-4	44*	91*	4	DNA FID DR=>79
COc1ccc(Cc2nnc(NC(=O)c3ccccc3Cl)s2)cc1OC	11	-28	-2	-2	2	·	·
Cc1cccc2c1NC1(CCCC1)CC2C (stereo not given)	7	3	-1	-1	1	·	·
CCCOC(=O)C1[C@H]2C(=O)N(Cc3ccco3)C[C@]23C=C[C@H]1O3 (stereo not given in full)	10	-43	-3	-4	40*	-6	-8
Cc1ccc(S(=O)(=O)N(C(=O)c2ccco2)c2cc3sc(=O)oc3c3ccccc23)cc1	56*	-22	-1	2	40*	-8	-3
CC(C)(C)N(Cc1ccccc1)C(=O)COC(=O)Cn1cnc2ccccc2c1=O	8	-36	-4	-3	4	·	·
COc1ccc(Nc2nccc(-c3ccc(C#N)cc3)n2)cc1	13	-16	-3	-2	37*	-6	-7
CN(C)S(=O)(=O)c1ccc(S(=O)(=O)N2CCCC(C(=O)NC3CCCC3)C2)cc1 (stereo not given)	22	-8	-1	0	8	·	·
CCOC(=O)N1CCN(S(=O)(=O)c2ccc(OC)c(Cl)c2)CC1	10	-16	-6	-1	-3	·	·
CCOC(=O)C1C(=O)NC(c2ccccc2)=NC1c1ccc(O)c(OC)c1 (stereo not given)	9	-7	-1	-3	56*	-14	3

Screening results: PubChem BioAssay, several laboratories
